Laboratory results reported in ChEMBL document CHEMBL2417509, “Synthesis and biological evaluation of prodigiosene conjugates of porphyrin, estrone and 4-hydroxytamoxifen” (2013).

What was measured:
Format in all cases: functional
CAKI-1 = experiment: Cytotoxicity against human CAKI-1 cells after 2 days by sulforhodamine B assay; conditions: CAKI-1, 48 h
Summary of the method: (§1)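 NCI60 multi-dose screen, 59 human tumour lines available. Cells exposed to compound across a 5-log mol/L concentration range for 2 days, then fixed and stained with sulphorhodamine B, optical density read. Growth inhibition calculated against time-zero control and untreated cells. GI50 derived from the dose series, average of two replicates.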

RXF 393 = experiment: Cytotoxicity against human RXF393 cells after 2 days by sulforhodamine B assay; conditions: RXF 393, 48 h; summary of the method: as §1
A498 = experiment: Cytotoxicity against human A498 cells after 2 days by sulforhodamine B assay; conditions: A498, 48 h; summary of the method: as §1
786-0 = experiment: Cytotoxicity against human 786-0 cells after 2 days by sulforhodamine B assay; conditions: 786-0, 48 h; summary of the method: as §1
SK-OV-3 = experiment: Cytotoxicity against human SKOV3 cells after 2 days by sulforhodamine B assay; conditions: SK-OV-3, 48 h; summary of the method: as §1
OVCAR-8 = experiment: Cytotoxicity against human OVCAR8 cells after 2 days by sulforhodamine B assay; conditions: OVCAR-8, 48 h; summary of the method: as §1
[1] = Cytotoxicity against human NCI-ADR-RES cells after 2 days by sulforhodamine B assay; conditions: 48 h; summary of the method: as §1
OVCAR-5 = experiment: Cytotoxicity against human OVCAR5 cells after 2 days by sulforhodamine B assay; conditions: OVCAR-5, 48 h; summary of the method: as §1
OVCAR-3 = experiment: Cytotoxicity against human OVCAR3 cells after 2 days by sulforhodamine B assay; conditions: OVCAR-3, 48 h; summary of the method: as §1
SK-MEL-28 = experiment: Cytotoxicity against human SK-MEL-28 cells after 2 days by sulforhodamine B assay; conditions: SK-MEL-28, 48 h; summary of the method: as §1
SK-MEL-2 = experiment: Cytotoxicity against human SK-MEL-2 cells after 2 days by sulforhodamine B assay; conditions: SK-MEL-2, 48 h; summary of the method: as §1
SF-539 = experiment: Cytotoxicity against human SF539 cells after 2 days by sulforhodamine B assay; conditions: SF-539, 48 h; summary of the method: as §1
SNB-19 = experiment: Cytotoxicity against human SNB19 cells after 2 days by sulforhodamine B assay; conditions: SNB-19, 48 h
Summary of the method: (§2)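 NCI DTP NCI60 multi-dose screen (59 human tumour lines available). Cells exposed to compound over a 5-log mol/L concentration range for 2 days, then fixed and stained with sulphorhodamine B, with optical density read. Growth inhibition calculated relative to time-zero cells and untreated cells, giving GI50 (half-maximal growth inhibition concentration). Average of two replicates.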

SF-268 = experiment: Cytotoxicity against human SF268 cells after 2 days by sulforhodamine B assay; conditions: SF-268, 48 h; summary of the method: as §1
HT-29 = experiment: Cytotoxicity against human HT-29 cells after 2 days by sulforhodamine B assay; conditions: HT-29, 48 h; summary of the method: as §1
HCT-116 = experiment: Cytotoxicity against human HCT116 cells after 2 days by sulforhodamine B assay; conditions: HCT-116, 48 h; summary of the method: as §1
HCC 2998 = experiment: Cytotoxicity against human HCC2998 cells after 2 days by sulforhodamine B assay; conditions: HCC 2998, 48 h; summary of the method: as §1
COLO 205 = experiment: Cytotoxicity against human COLO205 cells after 2 days by sulforhodamine B assay; conditions: COLO 205, 48 h; summary of the method: as §1
NCI-H460 = experiment: Cytotoxicity against human NCI-H460 cells after 2 days by sulforhodamine B assay; conditions: NCI-H460, 48 h; summary of the method: as §1
NCI-H226 = experiment: Cytotoxicity against human NCI-H226 cells after 2 days by sulforhodamine B assay; conditions: NCI-H226, 48 h; summary of the method: as §1
NCI-H23 = experiment: Cytotoxicity against human NCI-H23 cells after 2 days by sulforhodamine B assay; conditions: NCI-H23, 48 h; summary of the method: as §1
RPMI-8226 = experiment: Cytotoxicity against human RPMI8226 cells after 2 days by sulforhodamine B assay; conditions: RPMI-8226, 48 h; summary of the method: as §1
SR = experiment: Cytotoxicity against human SR cells after 2 days by sulforhodamine B assay; conditions: 48 h; summary of the method: as §2
MOLT-4 = experiment: Cytotoxicity against human MOLT4 cells after 2 days by sulforhodamine B assay; conditions: MOLT-4, 48 h; summary of the method: as §1
CCRF-CEM = experiment: Cytotoxicity against human CCRF-CEM cells after 2 days by sulforhodamine B assay; conditions: 48 h; summary of the method: as §1
[2] = Cytotoxicity against human Hs578T cells after 2 days by sulforhodamine B assay; conditions: Hs-578T, 48 h; summary of the method: as §1
MDA-MB-231 = experiment: Cytotoxicity against human MDA-MB-231 cells after 2 days by sulforhodamine B assay; conditions: MDA-MB-231, 48 h; summary of the method: as §1
MCF7 = experiment: Cytotoxicity against human MCF7 cells after 2 days by sulforhodamine B assay; conditions: MCF7, 48 h; summary of the method: as §1
UO-31 = experiment: Cytotoxicity against human UO31 cells after 2 days by sulforhodamine B assay; conditions: UO-31, 48 h; summary of the method: as §2
[3] = read-out: LC50 (the source's name)

Work on `COc1cc(-c2ccc[nH]2)[nH]c1/C=C1\N=C(C)C(C(=O)CCC(=O)Oc2ccc3c(c2)CC[C@@H]2[C@@H]3CC[C@]3(C)C(=O)CC[C@@H]23)=C1C` yielded a GI50 (CAKI-1) of 9.05 µM, an LC50 (concentration killing 50% of the cells present at time zero) (CAKI-1) greater than 100 µM and a TGI (CAKI-1) greater than 100 µM. It also gave a GI50 (RXF 393) of 11.7 µM, an LC50 (concentration killing 50% of cells) (RXF 393) greater than 100 µM and a TGI (RXF 393) greater than 100 µM. For the same molecule, the GI50 (A498) was 8.49 µM, the LC50 (A498) was greater than 100 µM and the TGI (A498) was 59.1 µM. The GI50 (786-0) was 5.99 µM, the LC50 (concentration killing 50% of cells) (786-0) was greater than 100 µM and the TGI (786-0) was 40 µM. The GI50 (SK-OV-3) was greater than 100 µM, the LC50 (concentration killing 50% of starting cells) (SK-OV-3) was greater than 100 µM and the TGI (SK-OV-3) was greater than 100 µM. For the same molecule, the GI50 (OVCAR-8) was 8.36 µM, the LC50 (OVCAR-8) was greater than 100 µM and the TGI (OVCAR-8) was greater than 100 µM. The GI50 [1] was 13.1 µM, the TGI [1] was greater than 100 µM and the CC50 [1, 3] was greater than 100 µM. The GI50 (OVCAR-5) was 9.64 µM, the LC50 (OVCAR-5) was greater than 100 µM and the TGI (OVCAR-5) was greater than 100 µM. The GI50 (OVCAR-3) was 17.6 µM, the LC50 (OVCAR-3) was greater than 100 µM and the TGI (OVCAR-3) was greater than 100 µM. The GI50 (SK-MEL-28) was 75 µM, the LC50 (SK-MEL-28) was greater than 100 µM and the TGI (SK-MEL-28) was greater than 100 µM. It also gave a GI50 (SK-MEL-2) of 15.6 µM, an LC50 (SK-MEL-2) greater than 100 µM and a TGI (SK-MEL-2) of 58.8 µM. The GI50 (SF-539) was 15.5 µM, the LC50 (SF-539) was greater than 100 µM and the TGI (SF-539) was greater than 100 µM. It also gave a GI50 (SNB-19) of 18.4 µM, a TGI (SNB-19) greater than 100 µM and a CC50 (SNB-19; [3]) greater than 100 µM. For the same molecule, the GI50 (SF-268) was 5.62 µM, the LC50 (concentration killing 50% of cells) (SF-268) was greater than 100 µM and the TGI (SF-268) was greater than 100 µM. For the same molecule, the GI50 (HT-29) was 0.87 µM, the LC50 (HT-29) was greater than 100 µM and the TGI (HT-29) was greater than 100 µM. For the same molecule, the GI50 (HCT-116) was 0.8 µM, the LC50 (concentration killing 50% of cells vs time zero) (HCT-116) was greater than 100 µM and the TGI (HCT-116) was greater than 100 µM. The GI50 (HCC 2998) was 17 µM, the LC50 (50% lethal concentration) (HCC 2998) was greater than 100 µM and the TGI (HCC 2998) was greater than 100 µM. The GI50 (COLO 205) was 21.6 µM, the LC50 (concentration killing 50% of cells) (COLO 205) was greater than 100 µM and the TGI (COLO 205) was greater than 100 µM. It also gave a GI50 (NCI-H460) of 3.09 µM, an LC50 (NCI-H460) greater than 100 µM and a TGI (NCI-H460) greater than 100 µM. For the same molecule, the GI50 (NCI-H226) was 11.1 µM, the LC50 (NCI-H226) was greater than 100 µM and the TGI (NCI-H226) was greater than 100 µM. It also gave a GI50 (NCI-H23) of 9.8 µM, an LC50 (concentration killing 50% of cells) (NCI-H23) greater than 100 µM and a TGI (NCI-H23) greater than 100 µM. The GI50 (RPMI-8226) was 6.86 µM, the LC50 (concentration killing 50% of cells present at time zero) (RPMI-8226) was greater than 100 µM and the TGI (RPMI-8226) was greater than 100 µM. It also gave a GI50 (SR) of 0.72 µM, an LC50 (concentration giving 50% net cell kill) (SR) greater than 100 µM and a TGI (SR) greater than 100 µM. For the same molecule, the GI50 (MOLT-4) was 2.72 µM, the TGI (MOLT-4) was greater than 100 µM and the CC50 (MOLT-4; [3]) was greater than 100 µM. The GI50 (CCRF-CEM) was 0.54 µM, the TGI (CCRF-CEM) was greater than 100 µM and the CC50 (CCRF-CEM; [3]) was greater than 100 µM. The GI50 [2] was 14.2 µM, the TGI [2] was greater than 100 µM and the CC50 [2, 3] was greater than 100 µM. The GI50 (MDA-MB-231) was 0.27 µM, the LC50 (MDA-MB-231) was 23 µM and the TGI (MDA-MB-231) was 1.21 µM. The GI50 (MCF7) was 1.91 µM, the LC50 (concentration giving 50% net cell kill) (MCF7) was greater than 100 µM and the TGI (MCF7) was greater than 100 µM. It also gave a GI50 (UO-31) of 4.15 µM, an LC50 (UO-31) greater than 100 µM and a TGI (UO-31) of 31 µM.
